The test system of experiment [1] is Pseudomonas aeruginosa. Briefly: Antibacterial activity against Pseudomonas aeruginosa ATCC 25619 assessed as growth inhibition after 20 hrs by microdilution method. In kind it is functional. The conditions noted are these: ATCC 25619, 20 h. The essentials: (§1)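 Broth microdilution per CLSI in cation-adjusted Mueller-Hinton broth, using serial 2-fold compound dilutions. Each strain was inoculated at 5 × 10⁴ CFU per well in 0.1 mL. Plates were incubated at 35 °C for 20 h, and the MIC was then scored.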
In general terms: Dilution methods test growth across graded concentrations, often in twofold steps.

Experiment [2] relates to Pseudomonas aeruginosa. The experiment is described as follows: Antibacterial activity against clinical isolate Pseudomonas aeruginosa SR27156 assessed as growth inhibition after 20 hrs by microdilution method. The experiment is classed as functional. The conditions noted are these: SR27156, 20 h. The essentials: as §1
In experiment [3] the test system is Pseudomonas aeruginosa. Briefly: Antibacterial activity against Pseudomonas aeruginosa PAO1 assessed as growth inhibition after 20 hrs by microdilution method. The conditions noted are these: PAO1, 20 h. The experiment is classed as functional. The essentials: as §1
The test system of experiment [4] is Pseudomonas aeruginosa. Briefly: Antibacterial activity against Pseudomonas aeruginosa YY165 deltamexB mutant assessed as growth inhibition after 20 hrs by microdilution method. In kind it is functional. The conditions noted are these: YY165, 20 h. The essentials: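 Broth microdilution per CLSI in cation-adjusted Mueller–Hinton broth; serial 2-fold compound dilutions inoculated with 5 × 10⁴ CFU per well (0.1 mL), incubated 35 °C for 20 h, then MIC scored. Strain YY165 is a MexB deletion mutant lacking the inner-membrane transporter of the MexAB-OprM efflux system.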

Experiment [5] deals with Pseudomonas aeruginosa. Briefly: Antibacterial activity against Pseudomonas aeruginosa ATCC 27853 assessed as growth inhibition after 20 hrs by microdilution method. In kind it is functional. As to conditions: ATCC 27853, 20 h. The method in brief: as §1
Experiment [6] is described as follows: Inhibition of Staphylococcus aureus MraY by fluorescence assay. The method in brief:
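Purified S. aureus MraY was given UDP-MurNAc-dansylpentapeptide as substrate. Formation of dansylated lipid I was followed by fluorescence enhancement (excitation 355 nm, emission 535 nm).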

The values that follow come from ChEMBL document CHEMBL3286247, “Expansion of Antibacterial Spectrum of Muraymycins toward Pseudomonas aeruginosa” (ACS Med Chem Lett, 2014).

≈ marks a conversion by molar mass, not a printed value.

In general, MIC refers to the smallest concentration in the dilution series that meets the test's criterion for growth inhibition. By IC50 is commonly meant the concentration that inhibits the measured activity by half. A high value points to weaker potency. In the case of `CCCCCCCCCCCCCCC[C@H](NC(=O)c1ccc2ccccc2n1)C(=O)NCCCN[C@H](C(=O)O)[C@H](O[C@@H]1O[C@H](CN)[C@@H](O)[C@H]1O)[C@H]1O[C@@H](n2ccc(=O)[nH]c2=O)[C@H](O)[C@@H]1O`, the MIC in the experiment with Pseudomonas aeruginosa [1], with Pseudomonas aeruginosa [2], with Pseudomonas aeruginosa [3], in the experiment with Pseudomonas aeruginosa [4] and with Pseudomonas aeruginosa [5] was over 64 µg/mL throughout. The IC50 in experiment [6] was 105 nM.
As to `CCCCCCCCCCCCCCC[C@H](NC(=O)c1ccccn1)C(=O)NCCCN[C@H](C(=O)O)[C@H](O[C@@H]1O[C@H](CN)[C@@H](O)[C@H]1O)[C@H]1O[C@@H](n2ccc(=O)[nH]c2=O)[C@H](O)[C@@H]1O`, the MIC in the experiment with Pseudomonas aeruginosa [1] is 64 µg/mL (≈ 72.9 µM); in the experiment on Pseudomonas aeruginosa [2], over 64 µg/mL; with Pseudomonas aeruginosa [3], over 64 µg/mL; in the experiment with Pseudomonas aeruginosa [4], over 64 µg/mL; with Pseudomonas aeruginosa [5], over 64 µg/mL. This compound gave an IC50 in experiment [6] of 6.4 nM.
`CCCCCCCCCCCCCCC[C@H](NC(=O)[C@@H](NC(=O)N[C@H](C(=O)O)C(C)C)[C@@H]1CCNC(=N)N1)C(=O)NCCCN[C@H](C(=O)O)[C@H](O[C@@H]1O[C@H](CN)[C@@H](O)[C@H]1O)[C@H]1O[C@@H](n2ccc(=O)[nH]c2=O)[C@H](O)[C@@H]1O`: the MIC in the experiment on Pseudomonas aeruginosa [1], in the experiment with Pseudomonas aeruginosa [2], in the experiment on Pseudomonas aeruginosa [3], in the experiment with Pseudomonas aeruginosa [4] and in the experiment with Pseudomonas aeruginosa [5] was over 64 µg/mL each time. Besides, the IC50 in experiment [6] came to 1.1 nM.
Consider `CCCCCCCCCCCCCCC[C@H](NC(=O)[C@@H](N)CCCSC)C(=O)NCCCN[C@H](C(=O)O)[C@H](O[C@@H]1O[C@H](CN)[C@@H](O)[C@H]1O)[C@H]1O[C@@H](n2ccc(=O)[nH]c2=O)[C@H](O)[C@@H]1O`, for which the minimum inhibitory concentration (MIC) in the experiment with Pseudomonas aeruginosa [1] is 16 µg/mL (≈ 17.4 µM); with Pseudomonas aeruginosa [2], 64 µg/mL (≈ 69.7 µM); in the experiment with Pseudomonas aeruginosa [3], over 64 µg/mL; in the experiment on Pseudomonas aeruginosa [4], 16 µg/mL (≈ 17.4 µM); in the experiment with Pseudomonas aeruginosa [5], 64 µg/mL (≈ 69.7 µM). This compound also had a half-inhibitory concentration (IC50) in experiment [6] of 8.5 nM.
Regarding `CCCCCCCCCCCCCCC[C@H](NC(=O)c1ccccc1)C(=O)NCCCN[C@H](C(=O)O)[C@H](O[C@@H]1O[C@H](CN)[C@@H](O)[C@H]1O)[C@H]1O[C@@H](n2ccc(=O)[nH]c2=O)[C@H](O)[C@@H]1O`, the minimal inhibitory concentration (MIC) in the experiment on Pseudomonas aeruginosa [1], in the experiment with Pseudomonas aeruginosa [2], in the experiment on Pseudomonas aeruginosa [3], in the experiment with Pseudomonas aeruginosa [4] and with Pseudomonas aeruginosa [5] was over 64 µg/mL each time. Also, half-maximal inhibition in experiment [6] (IC50) required 29.6 nM.
As for `CCCCCCCCCCCCCCC[C@H](NC(=O)[C@@H](N)CCCN)C(=O)NCCCN[C@H](C(=O)O)[C@H](O[C@@H]1O[C@H](CN)[C@@H](O)[C@H]1O)[C@H]1O[C@@H](n2ccc(=O)[nH]c2=O)[C@H](O)[C@@H]1O`, the MIC in the experiment with Pseudomonas aeruginosa [1] was 32 µg/mL (≈ 36.1 µM); with Pseudomonas aeruginosa [2], 32 µg/mL (≈ 36.1 µM); with Pseudomonas aeruginosa [3], 64 µg/mL (≈ 72.1 µM); in the experiment with Pseudomonas aeruginosa [4], 32 µg/mL (≈ 36.1 µM); with Pseudomonas aeruginosa [5], 64 µg/mL (≈ 72.1 µM). This compound also returned an IC50 in experiment [6] of 3.8 nM.
Consider `CCCCCCCCCCCCCCC[C@H](N)C(=O)NCCCN[C@H](C(=O)O)[C@H](O[C@@H]1O[C@H](CN)[C@@H](O)[C@H]1O)[C@H]1O[C@@H](n2ccc(=O)[nH]c2=O)[C@H](O)[C@@H]1O`, for which the MIC with Pseudomonas aeruginosa [1] was 32 µg/mL (≈ 41.4 µM); with Pseudomonas aeruginosa [2], over 64 µg/mL; in the experiment on Pseudomonas aeruginosa [3], over 64 µg/mL; with Pseudomonas aeruginosa [4], 32 µg/mL (≈ 41.4 µM); with Pseudomonas aeruginosa [5] it was over 64 µg/mL. In addition, the IC50 in experiment [6] is 2.6 nM.
As for `CCCCCCCCCCCCCCC[C@H](NC(=O)c1ccnnc1)C(=O)NCCCN[C@H](C(=O)O)[C@H](O[C@@H]1O[C@H](CN)[C@@H](O)[C@H]1O)[C@H]1O[C@@H](n2ccc(=O)[nH]c2=O)[C@H](O)[C@@H]1O`, the MIC in the experiment on Pseudomonas aeruginosa [1] is 64 µg/mL (≈ 72.8 µM); with Pseudomonas aeruginosa [2] it was over 64 µg/mL; with Pseudomonas aeruginosa [3], over 64 µg/mL; with Pseudomonas aeruginosa [4] it was 64 µg/mL (≈ 72.8 µM); in the experiment with Pseudomonas aeruginosa [5], over 64 µg/mL. The IC50 in experiment [6] was 13.5 nM.
